According to ChEMBL document CHEMBL2016482, “Synthesis and inhibitory effect of piperine derivates on monoamine oxidase” (Bioorg Med Chem Lett, 2012):

Columns and labels:
[1] = target: T1, Amine oxidase [flavin-containing] B (Rattus norvegicus, UniProt P19643); assay: Inhibition of MAO-B in Sprague-Dawley rat brain homogenate using kynuramine as substrate preincubated for 10 mins measured by fluorimetric assay; format: tissue-based
T1 sequence (P19643 whole entry): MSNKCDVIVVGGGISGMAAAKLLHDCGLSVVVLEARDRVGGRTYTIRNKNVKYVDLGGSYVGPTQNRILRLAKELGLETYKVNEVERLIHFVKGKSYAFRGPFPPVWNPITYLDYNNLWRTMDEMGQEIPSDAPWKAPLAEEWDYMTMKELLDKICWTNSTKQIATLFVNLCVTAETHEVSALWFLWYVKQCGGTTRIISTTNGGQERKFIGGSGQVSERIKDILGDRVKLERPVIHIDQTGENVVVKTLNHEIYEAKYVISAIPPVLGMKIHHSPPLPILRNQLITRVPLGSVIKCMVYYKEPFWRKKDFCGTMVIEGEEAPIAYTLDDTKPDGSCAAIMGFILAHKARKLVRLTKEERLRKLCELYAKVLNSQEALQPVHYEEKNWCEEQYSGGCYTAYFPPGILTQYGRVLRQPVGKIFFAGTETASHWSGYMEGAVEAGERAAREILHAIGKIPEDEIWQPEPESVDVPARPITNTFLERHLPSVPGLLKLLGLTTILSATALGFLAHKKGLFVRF
Outline: (§1)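 Rat brain homogenate was the enzyme source, with protein measured by Bradford against a BSA standard. Fluorometric MAO assay used kynuramine substrate in the presence of isoform-specific inhibitors. Test inhibitor was preincubated with homogenate for 10 min. IC50 came from plots of % residual activity relative to enzyme treated identically without inhibitor.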

[2] = target: T2, Amine oxidase [flavin-containing] A (Rattus norvegicus, UniProt P21396); assay: Inhibition of MAO-A in Sprague-Dawley rat brain homogenate using kynuramine as substrate preincubated for 10 mins measured by fluorimetric assay; format: tissue-based; outline: as §1
T2 sequence (P21396 whole entry): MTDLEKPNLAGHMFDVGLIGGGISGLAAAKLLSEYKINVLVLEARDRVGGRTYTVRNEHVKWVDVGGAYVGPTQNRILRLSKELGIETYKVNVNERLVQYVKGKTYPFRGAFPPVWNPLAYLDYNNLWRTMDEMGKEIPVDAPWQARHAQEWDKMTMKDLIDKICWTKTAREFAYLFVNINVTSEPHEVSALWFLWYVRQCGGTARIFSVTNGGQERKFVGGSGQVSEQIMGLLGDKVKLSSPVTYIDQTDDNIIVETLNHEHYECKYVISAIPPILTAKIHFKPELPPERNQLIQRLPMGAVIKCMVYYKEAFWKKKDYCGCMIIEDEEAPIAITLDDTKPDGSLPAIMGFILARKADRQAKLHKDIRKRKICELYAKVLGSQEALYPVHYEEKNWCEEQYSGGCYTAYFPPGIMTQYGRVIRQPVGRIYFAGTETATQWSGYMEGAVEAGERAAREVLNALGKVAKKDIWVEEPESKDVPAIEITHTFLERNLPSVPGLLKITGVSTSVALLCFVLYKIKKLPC

[3] = species: Rattus norvegicus; assay: Selectivity ratio of IC50 for Sprague-Dawley rat MAO-A to IC50 for Sprague-Dawley rat MAO-B
[4] = target: T1, Amine oxidase [flavin-containing] B; assay: Competitive inhibition of MAO-B in Sprague-Dawley rat brain homogenate by Lineweaver-Burk plot analysis; format: tissue-based
Outline: (§2)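 Kinetic mode of the same homogenate kynuramine fluorometric assay. Reciprocal MAO activity was plotted against reciprocal kynuramine concentration (Lineweaver–Burk), each at three inhibitor levels including zero, run separately for MAO-A and MAO-B.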

[5] = target: T2, Amine oxidase [flavin-containing] A; assay: Competitive inhibition of MAO-A in Sprague-Dawley rat brain homogenate by Lineweaver-Burk plot analysis; format: tissue-based; outline: as §2

Structure (SMILES)	IC50 [1] [nM]	IC50 [2] [nM]	Ratio IC50 [3]	inhibition (INH) [4]	inhibition (INH) [5]
O=C(/C=C/C=C/c1ccc(O)c(O)c1)N1CCCCC1	1570	800	0.51		
CCOC(=O)CCCCc1ccc2c(c1)OCO2	1230	5570	4.53		
CCCCNC(=O)CCCCc1ccc2c(c1)OCO2	3500	16100	4.59		
O=C(CCCCc1ccc2c(c1)OCO2)N1CCCCC1 [TETRAHYDROPIPERINE]	1970	> 100000			
CCOC(=O)/C=C/C=C/c1ccc2c(c1)OCO2	330	7550	22.8		
O=C(O)/C=C/C=C/c1ccc2c(c1)OCO2 [PIPERIC ACID]	13600	18300	1.35		
CN1CCN(C(=O)CCCCc2ccc3c(c2)OCO3)CC1	> 100000	> 100000			
CCCCNC(=O)/C=C/C=C/c1ccc2c(c1)OCO2	330	> 100000			
CN1CCN(C(=O)/C=C/C=C/c2ccc3c(c2)OCO3)CC1	960	2040	2.12		
CC(=O)Oc1ccc(/C=C/C=C/C(=O)N2CCCCC2)cc1OC(C)=O	750	1280	1.71		
CCCNC(=O)CCCCc1ccc2c(c1)OCO2	> 100000	> 100000			
CCN(CC)C(=O)/C=C/C=C/c1ccc2c(c1)OCO2	78	3820	49		
O=C(C1C=CC(c2ccc3c(c2)OCO3)C(/C=C/c2ccc3c(c2)OCO3)C1C(=O)N1CCCCC1)N1CCCCC1 (stereo not drawn)	> 100000	> 100000			
COC(=O)CCCCc1ccc2c(c1)OCO2	1800	3170	1.76		
CCN(CC)C(=O)CCCCc1ccc2c(c1)OCO2	1750	5210	2.98		
COC(=O)/C=C/C=C/c1ccc2c(c1)OCO2 [METHYL PIPERATE]	230	2740	11.9		
CCCNC(=O)/C=C/C=C/c1ccc2c(c1)OCO2	45	3660	81.5	Active	Active
O=C(/C=C/C=C/c1ccc2c(c1)OCO2)N1CCCCC1 [PIPERINE]	260	404	1.55		
C(/C=C/c1ccc2c(c1)OCO2)=C\CN1CCCCC1	> 100000	> 100000			
